In ChEMBL document CHEMBL4732018, “Design, synthesis, and biological evaluation of pyrazole-linked aloe emodin derivatives as potential anticancer agents” (RSC Med Chem, 2021):
The source made the active and inactive calls. The rule behind the calls is not given here.

Experiments:
MDA-MB-231 [1] = test: Induction of cell cycle arrest in human MDA-MB-231 cells assessed as accumulation at G2/M phase at 10 uM measured after 24 hrs by PI staining based flow cytometry (reference value: 4.31 %); assay type: functional
MDA-MB-231 [2] = test: Induction of apoptosis in human MDA-MB-231 cells assessed as increase in caspase 3 activity at 5 to 20 uM pretreated for 48 hrs followed by DEVD-pNA substrate addition for 2 hrs by colorimetric analysis; assay type: functional, cell-based; conditions: dose 5-20 µM, time 50.0 hrs
How it was run: (§1)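 Colorimetric caspase kit. MDA-MB-231 cells were cultured 24 h, then treated at 0, 5, 10 and 20 µM for 48 h. Lysates were mixed with reaction buffer containing 10 mM DTT. pNA substrate was added at 4 mM final (VDVAD for caspase-2, DEVD for caspase-3, VEID for caspase-6) and incubated 2 h at 37 °C. Absorbance read at 405 nm; triplicate, mean ± SD.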

B16-F10 = test: Anticancer activity against mouse B16-F10 cells assessed as cell growth inhibition measured after 48 hrs by MTT assay; assay type: functional, cell-based; conditions: B16-F10, 48 h
How it was run: (§2)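 MTT test on ATCC lines grown in RPMI with 10% FBS and antibiotic/antimycotic at 37 °C in 5% CO₂. Cells were seeded at 4 x 10^3/well and treated for 48 h at 2.5, 5, 10 and 20 µM, from DMSO stocks diluted in medium. MTT (10 mg/mL stock) was then added for 3 h and absorbance read at 540 nm. IC50 derived; three independent experiments.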

MDA-MB-231 [3] = test: Induction of apoptosis in human MDA-MB-231 cells assessed as early apoptotic cells at 10 uM measured after 24 hrs by Annexin V-FITC/PI staining based flow cytometric analysis (reference value: 6.73 %); assay type: functional
MDA-MB-231 [4] = test: Induction of apoptosis in human MDA-MB-231 cells assessed as increase in caspase 9 activity at 5 to 20 uM pretreated for 48 hrs followed by LEHD-pNA substrate addition for 2 hrs by colorimetric analysis; assay type: functional, cell-based; conditions: dose 5-20 µM, time 50.0 hrs
MDA-MB-231 [5] = test: Induction of cell cycle arrest in human MDA-MB-231 cells assessed as accumulation at sub G0 phase at 20 uM measured after 24 hrs by PI staining based flow cytometry (reference value: 1.33 %); assay type: functional
MDA-MB-231 [6] = test: Induction of apoptosis in human MDA-MB-231 cells assessed as late apoptotic cells at 20 uM measured after 24 hrs by Annexin V-FITC/PI staining based flow cytometric analysis; assay type: functional
MDA-MB-231 [7] = test: Induction of cell cycle arrest in human MDA-MB-231 cells assessed as accumulation at G1/S phase at 5 uM measured after 24 hrs by PI staining based flow cytometry (reference value: 19.33 %); assay type: functional
MDA-MB-231 [8] = test: Induction of apoptosis in human MDA-MB-231 cells assessed as late apoptotic cells at 5 uM measured after 24 hrs by Annexin V-FITC/PI staining based flow cytometric analysis; assay type: functional
MDA-MB-231 [9] = test: Induction of cell cycle arrest in human MDA-MB-231 cells assessed as accumulation at G2/M phase at 5 uM measured after 24 hrs by PI staining based flow cytometry (reference value: 4.31 %); assay type: functional
MDA-MB-231 [10] = test: Induction of cell cycle arrest in human MDA-MB-231 cells assessed as accumulation at sub G0 phase at 10 uM measured after 24 hrs by PI staining based flow cytometry (reference value: 1.33 %); assay type: functional
MDA-MB-231 [11] = test: Induction of cell cycle arrest in human MDA-MB-231 cells assessed as accumulation at G0/G1 phase at 10 uM measured after 24 hrs by PI staining based flow cytometry (reference value: 76.36 %); assay type: functional
MDA-MB-231 [12] = test: Induction of cell cycle arrest in human MDA-MB-231 cells assessed as accumulation at G0/G1 phase at 20 uM measured after 24 hrs by PI staining based flow cytometry (reference value: 76.36 %); assay type: functional
MDA-MB-231 [13] = test: Induction of cell cycle arrest in human MDA-MB-231 cells assessed as accumulation at G1/S phase at 20 uM measured after 24 hrs by PI staining based flow cytometry (reference value: 19.33 %); assay type: functional
HEK293 = test: Cytotoxicity against human HEK293 cells assessed as cell growth inhibition measured after 48 hrs by MTT assay; assay type: cell-based; conditions: HEK293, 48 h; how it was run: as §2
MDA-MB-231 [14] = test: Induction of apoptosis in human MDA-MB-231 cells assessed as late apoptotic cells at 10 uM measured after 24 hrs by Annexin V-FITC/PI staining based flow cytometric analysis; assay type: functional
MCF7 = test: Anticancer activity against human MCF-7 cells assessed as cell growth inhibition measured after 48 hrs by MTT assay; assay type: functional, cell-based; conditions: MCF7, 48 h; how it was run: as §2
MDA-MB-231 [15] = test: Induction of apoptosis in human MDA-MB-231 cells assessed as early apoptotic cells at 20 uM measured after 24 hrs by Annexin V-FITC/PI staining based flow cytometric analysis (reference value: 6.73 %); assay type: functional
MDA-MB-231 [16] = test: Induction of cell cycle arrest in human MDA-MB-231 cells assessed as accumulation at G2/M phase at 20 uM measured after 24 hrs by PI staining based flow cytometry (reference value: 4.31 %); assay type: functional
MDA-MB-231 [17] = test: Induction of apoptosis in human MDA-MB-231 cells assessed as increase in caspase 6 activity at 5 to 20 uM pretreated for 48 hrs followed by VEID-pNA substrate addition for 2 hrs by colorimetric analysis; assay type: functional, cell-based; conditions: dose 5-20 µM, time 50.0 hrs; how it was run: as §1
MDA-MB-231 [18] = test: Induction of membrane disintegrity in human MDA-MB-231 cells assessed as increase in LDH release at 2.5 to 20 uM incubated for 48 hrs by LDH leakage assay; assay type: functional, cell-based; conditions: dose 2.5-20 µM
How it was run: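 Extracellular LDH kit assay. Cells were seeded at 4 x 10^3/well and treated 48 h at various concentrations. 20 µL of culture supernatant was assayed with absorbance at 450 nm. Results are expressed as % LDH leakage relative to untreated control cells; triplicate, mean ± SD.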

MDA-MB-231 [19] = test: Induction of apoptosis in human MDA-MB-231 cells assessed as early apoptotic cells at 5 uM measured after 24 hrs by Annexin V-FITC/PI staining based flow cytometric analysis (reference value: 6.73 %); assay type: functional
MDA-MB-231 [20] = test: Induction of apoptosis in human MDA-MB-231 cells assessed as increase in caspase 8 activity at 5 to 20 uM pretreated for 48 hrs followed by IETD-pNA substrate addition for 2 hrs by colorimetric analysis; assay type: functional, cell-based; conditions: dose 5-20 µM, time 50.0 hrs
MDA-MB-231 [21] = test: Induction of cell cycle arrest in human MDA-MB-231 cells assessed as accumulation at G0/G1 phase at 5 uM measured after 24 hrs by PI staining based flow cytometry (reference value: 76.36 %); assay type: functional
HepG2 = test: Anticancer activity against human HepG2 cells assessed as cell growth inhibition measured after 48 hrs by MTT assay; assay type: functional, cell-based; conditions: HepG2, 48 h; how it was run: as §2
MDA-MB-231 [22] = test: Induction of cell cycle arrest in human MDA-MB-231 cells assessed as accumulation at G1/S phase at 10 uM measured after 24 hrs by PI staining based flow cytometry (reference value: 19.33 %); assay type: functional
MDA-MB-231 [23] = test: Anticancer activity against human MDA-MB-231 cells assessed as cell growth inhibition measured after 48 hrs by MTT assay; assay type: functional, cell-based; conditions: MDA-MB-231, 48 h; how it was run: as §2
MDA-MB-231 [24] = test: Induction of apoptosis in human MDA-MB-231 cells assessed as increase in caspase 2 activity at 5 to 20 uM pretreated for 48 hrs followed by VDVAD-pNA substrate addition for 2 hrs by colorimetric analysis; assay type: functional, cell-based; conditions: dose 5-20 µM, time 50.0 hrs; how it was run: as §1
MDA-MB-231 [25] = test: Induction of cell cycle arrest in human MDA-MB-231 cells assessed as accumulation at sub G0 phase at 5 uM measured after 24 hrs by PI staining based flow cytometry (reference value: 1.33 %); assay type: functional

| Structure (SMILES) | Activity (MDA-MB-231 [1]) [%] | Activity (MDA-MB-231 [2]) | IC50 (B16-F10) [µM] | Activity (MDA-MB-231 [3]) [%] | Activity (MDA-MB-231 [4]) | Activity (MDA-MB-231 [5]) [%] | Activity (MDA-MB-231 [6]) [%] | Activity (MDA-MB-231 [7]) [%] | Activity (MDA-MB-231 [8]) [%] | Activity (MDA-MB-231 [9]) [%] | Activity (MDA-MB-231 [10]) [%] | Activity (MDA-MB-231 [11]) [%] | Activity (MDA-MB-231 [12]) [%] | Activity (MDA-MB-231 [13]) [%] | IC50 (HEK293) [µM] | Activity (MDA-MB-231 [14]) [%] | IC50 (MCF7) [µM] | Activity (MDA-MB-231 [15]) [%] | Activity (MDA-MB-231 [16]) [%] | Activity (MDA-MB-231 [17]) | other results |
| --- | --- | --- | --- | --- | --- | --- | --- | --- | --- | --- | --- | --- | --- | --- | --- | --- | --- | --- | --- | --- | --- |
| COC(=O)c1c(-c2cc(O)c3c(c2)C(=O)c2cccc(O)c2C3=O)nn(-c2ccc(C(C)C)cc2)c1C(=O)OC | 0.05 | Active | 6.06 | 38.08 | Active | 61.45 | 50.45 | 22.19 | 17.43 | 0.62 | 10.87 | 65.81 | 74.2 | 25.8 | 21.2 | 14.24 | 2.68 | 35.34 | 0 | Active | Activity (MDA-MB-231 [18]): Active; Activity (MDA-MB-231 [19]): 20.55%; Activity (MDA-MB-231 [20]): Active; Activity (MDA-MB-231 [21]): 77.2%; IC50 (HepG2): 3.99 µM; Activity (MDA-MB-231 [22]): 34.14%; IC50 (MDA-MB-231 [23]): 1.66 µM; Activity (MDA-MB-231 [24]): Active; Activity (MDA-MB-231 [25]): 5.66% |
| COC(=O)c1c(-c2cc(O)c3c(c2)C(=O)c2cccc(O)c2C3=O)nn(-c2ccc(C)cc2)c1C(=O)OC | 4.54 | Active | 9.57 | 16.43 | Active | 25.8 | 71.81 | 36.97 | 19 | 5.77 | 8.2 | 63.3 | 69.82 | 17.85 | 30.1 | 38.13 | 0.99 | 12.47 | 12.33 | Active | Activity (MDA-MB-231 [18]): Active; Activity (MDA-MB-231 [19]): 38.3%; Activity (MDA-MB-231 [20]): Active; Activity (MDA-MB-231 [21]): 57.25%; IC50 (HepG2): 5.62 µM; Activity (MDA-MB-231 [22]): 32.1%; IC50 (MDA-MB-231 [23]): 1.32 µM; Activity (MDA-MB-231 [24]): Active; Activity (MDA-MB-231 [25]): 3.22% |
